{"source": "ChEMBL document CHEMBL4052637", "about": "“Discovery and Characterization of R/S-N-3-Cyanophenyl-N'-(6-tert-butoxycarbonylamino-3,4-dihydro-2,2-dimethyl-2H-1-benzopyran-4-yl)urea, a New Histone Deacetylase Class III Inhibitor Exerting Antiproliferative Activity against Cancer Cell Lines” (J Med Chem, 2017)", "key": {"[1]": {"test_system": "Hs 683", "assay": "Antiproliferative activity against human Hs683 cells after 72 hrs by MTT assay", "assay_type": "functional, cell-based", "settings": "Hs 683, 72 h", "how_it_was_run": "(§1)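 MTT assay: cells in RPMI 1640 with 10% heat-inactivated FCS at 37 °C and 5% CO2 were seeded 24 h before treatment. They were exposed 72 h to compound at 0.01–100 μM, with DMSO as solvent.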"}, "[2]": {"test_system": "T98G", "assay": "Antiproliferative activity against human T98G cells after 72 hrs by MTT assay", "assay_type": "functional, cell-based", "how_it_was_run": "as §1"}, "[3]": {"molecular_target": "NAD-dependent protein deacetylase sirtuin-3, mitochondrial (Homo sapiens, UniProt Q9NTG7)", "sequence (Q9NTG7 whole entry)": "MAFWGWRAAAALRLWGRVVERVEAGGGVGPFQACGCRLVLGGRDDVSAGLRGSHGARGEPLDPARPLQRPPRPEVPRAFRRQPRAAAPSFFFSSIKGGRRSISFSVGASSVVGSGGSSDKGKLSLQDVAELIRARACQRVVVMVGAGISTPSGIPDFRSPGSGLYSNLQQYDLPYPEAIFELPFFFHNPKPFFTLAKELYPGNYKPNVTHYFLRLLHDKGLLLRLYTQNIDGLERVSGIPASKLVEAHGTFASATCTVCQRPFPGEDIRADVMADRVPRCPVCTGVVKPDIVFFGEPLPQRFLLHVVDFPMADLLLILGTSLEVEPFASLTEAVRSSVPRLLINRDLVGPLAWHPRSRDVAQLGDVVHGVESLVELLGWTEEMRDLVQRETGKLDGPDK", "assay": "Inhibition of N-terminal His-tagged recombinant human SIRT-3 expressed in Escherichia coli using Fluor-de-Lys-SIRT1 as substrate after 15 mins by fluorescence assay"}, "[4]": {"molecular_target": "Histone deacetylase 3 (Homo sapiens) (UniProt O15379)", "sequence (O15379 whole entry)": "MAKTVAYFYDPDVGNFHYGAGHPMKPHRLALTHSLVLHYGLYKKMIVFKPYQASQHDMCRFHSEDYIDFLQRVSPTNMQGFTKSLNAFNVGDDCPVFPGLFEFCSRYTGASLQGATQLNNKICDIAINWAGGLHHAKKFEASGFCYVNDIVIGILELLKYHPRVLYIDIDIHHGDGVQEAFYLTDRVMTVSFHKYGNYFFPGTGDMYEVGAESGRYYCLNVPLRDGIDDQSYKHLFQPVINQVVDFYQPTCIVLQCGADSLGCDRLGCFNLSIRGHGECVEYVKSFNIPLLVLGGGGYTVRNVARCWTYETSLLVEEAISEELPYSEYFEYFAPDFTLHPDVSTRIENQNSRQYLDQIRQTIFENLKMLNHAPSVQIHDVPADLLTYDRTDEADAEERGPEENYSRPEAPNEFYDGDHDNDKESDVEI", "assay": "Inhibition of His-tagged recombinant human HDAC3 expressed in baculovirus infected insect cells at 0.1 to 100 uM using Fluor-de-Lys-SIRT1 as substrate after 15 mins by fluorescence assay"}, "[5]": {"molecular_target": "T1, NAD-dependent protein deacetylase sirtuin-2 (Homo sapiens) (UniProt Q8IXJ6)", "T1 sequence (whole entry)": "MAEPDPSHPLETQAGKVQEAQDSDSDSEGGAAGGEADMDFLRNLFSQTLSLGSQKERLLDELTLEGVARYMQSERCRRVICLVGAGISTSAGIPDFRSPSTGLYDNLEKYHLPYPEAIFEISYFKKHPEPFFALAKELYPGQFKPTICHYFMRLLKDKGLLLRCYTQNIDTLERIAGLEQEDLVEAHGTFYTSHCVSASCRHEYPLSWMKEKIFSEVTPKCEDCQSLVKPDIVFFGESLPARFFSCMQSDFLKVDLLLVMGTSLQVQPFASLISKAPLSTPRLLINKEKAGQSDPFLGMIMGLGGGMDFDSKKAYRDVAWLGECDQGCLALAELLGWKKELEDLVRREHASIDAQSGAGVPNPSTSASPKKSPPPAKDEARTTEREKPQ", "assay": "Inhibition of SIRT2 in human U373 cells assessed as increase of alpha-tubulin acetylation after 8 hrs by Western blotting method", "assay_type": "cell-based"}, "[6]": {"molecular_target": "T2, NAD-dependent protein deacetylase sirtuin-1 (Homo sapiens) (UniProt Q96EB6)", "T2 sequence (whole entry)": "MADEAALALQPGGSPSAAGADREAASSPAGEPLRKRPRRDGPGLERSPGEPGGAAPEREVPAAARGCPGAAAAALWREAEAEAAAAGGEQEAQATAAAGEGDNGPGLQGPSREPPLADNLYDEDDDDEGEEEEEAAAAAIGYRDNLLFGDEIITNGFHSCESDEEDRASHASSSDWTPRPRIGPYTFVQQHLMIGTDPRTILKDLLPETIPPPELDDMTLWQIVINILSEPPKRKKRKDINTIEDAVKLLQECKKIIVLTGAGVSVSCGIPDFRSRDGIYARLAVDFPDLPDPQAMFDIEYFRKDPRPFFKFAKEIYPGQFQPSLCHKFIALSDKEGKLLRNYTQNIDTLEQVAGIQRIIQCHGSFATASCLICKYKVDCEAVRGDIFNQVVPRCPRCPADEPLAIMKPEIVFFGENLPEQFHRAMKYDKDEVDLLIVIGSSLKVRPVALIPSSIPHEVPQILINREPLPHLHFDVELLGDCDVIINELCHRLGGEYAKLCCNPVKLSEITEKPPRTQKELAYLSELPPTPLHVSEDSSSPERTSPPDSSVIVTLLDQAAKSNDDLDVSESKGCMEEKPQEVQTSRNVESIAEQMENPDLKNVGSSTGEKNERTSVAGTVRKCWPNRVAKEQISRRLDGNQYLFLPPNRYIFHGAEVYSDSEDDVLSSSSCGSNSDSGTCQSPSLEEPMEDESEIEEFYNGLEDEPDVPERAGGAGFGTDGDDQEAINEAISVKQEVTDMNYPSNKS", "assay": "Inhibition of SIRT1 in human Hs683 cells assessed as increase of histone H4 acetylation after 8 hrs by Western blotting method", "assay_type": "cell-based"}, "[7]": {"molecular_target": "T2, NAD-dependent protein deacetylase sirtuin-1 (Homo sapiens)", "assay": "Inhibition of SIRT1 in human Hs683 cells assessed as increase of histone H4 acetylation at 10 to 25 after 8 to 24 hrs by Western blotting method", "assay_type": "cell-based"}, "[8]": {"molecular_target": "T2, NAD-dependent protein deacetylase sirtuin-1 (Homo sapiens)", "assay": "Inhibition of SIRT1 in human Hs683 cells assessed as increase of histone H3K56 acetylation at 10 to 25 after 8 to 24 hrs by Western blotting method", "assay_type": "cell-based", "how_it_was_run": "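Cells treated with the compound, then histone H3K56 acetylation assessed by Western blot on histone extracts; histone H1 or Coomassie staining as loading control.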"}, "[9]": {"test_system": "U-373MG ATCC", "assay": "Inhibition of spheroid forming capacity of human U373 cells assessed as decrease in surface area of tumor spheroids at 5 to 10 uM treated for 24 hrs measured after 96 hrs by bright field microscopic method", "assay_type": "functional, cell-based", "how_it_was_run": "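Spheroids formed from 1 × 10^3 cells in 25 μL. Cells were pretreated 24 h with compound then left untreated 96 h, or untreated spheroids were cultured 96 h with compound. Surface measured from bright-field images; volume in voxels from 3D plots after image segmentation. Mean ± SD of three independent experiments.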"}, "[10]": {"molecular_target": "T2, NAD-dependent protein deacetylase sirtuin-1 (Homo sapiens)", "assay": "Inhibition of SIRT1 in human Hs683 cells assessed as increase of histone H4 acetylation at 1 uM after 8 hrs by Western blotting method relative to control", "assay_type": "cell-based"}, "[11]": {"molecular_target": "T1, NAD-dependent protein deacetylase sirtuin-2 (Homo sapiens)", "assay": "Inhibition of SIRT2 in human U373 cells assessed as increase of alpha-tubulin acetylation at 5 uM after 8 hrs by Western blotting method relative to control", "assay_type": "cell-based"}, "[12]": {"molecular_target": "T1, NAD-dependent protein deacetylase sirtuin-2 (Homo sapiens)", "assay": "Inhibition of SIRT2 in human U373 cells assessed as increase of alpha-tubulin acetylation at 10 uM after 8 hrs by Western blotting method relative to control", "assay_type": "cell-based"}, "[13]": {"test_system": "Hs 683", "assay": "Cell cycle arrest in human Hs683 cells assessed as accumulation at sub-G1 phase at IC50 for MTT assay after 24 to 48 hrs by propidium iodide staining-based flow cytometry", "assay_type": "functional", "how_it_was_run": "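Cells were exposed to compound at the IC50 for each line from the 72 h MTT assay, or to a reference HDAC inhibitor at 2 μM. Cell cycle distribution was analyzed after 24 and 48 h. Results are mean ± SD of three independent experiments, with p values against control cells.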"}, "[14]": {"test_system": "HCT-116", "assay": "Growth inhibition of human HCT116 cells after 48 hrs by SRB assay", "assay_type": "functional", "settings": "HCT-116, 48 h"}, "[15]": {"test_system": "SF-295", "assay": "Growth inhibition of human SF295 cells after 48 hrs by SRB assay", "assay_type": "functional", "settings": "SF-295, 48 h"}, "[16]": {"test_system": "OVCAR-4", "assay": "Growth inhibition of human OVCAR4 cells after 48 hrs by SRB assay", "assay_type": "functional", "settings": "OVCAR-4, 48 h"}, "[17]": {"test_system": "NCI/ADR-RES", "assay": "Growth inhibition of human NCI-ADR-RES cells after 48 hrs by SRB assay", "assay_type": "functional"}, "[18]": {"test_system": "SK-OV-3", "assay": "Growth inhibition of human SKOV3 cells after 48 hrs by SRB assay", "assay_type": "functional", "settings": "SK-OV-3, 48 h"}, "[19]": {"test_system": "A498", "assay": "Growth inhibition of human A498 cells after 48 hrs by SRB assay", "assay_type": "functional", "settings": "A498, 48 h"}, "[20]": {"test_system": "TK-10", "assay": "Growth inhibition of human TK10 cells after 48 hrs by SRB assay", "assay_type": "functional", "settings": "TK-10, 48 h"}, "[21]": {"test_system": "PC-3", "assay": "Growth inhibition of human PC3 cells after 48 hrs by SRB assay", "assay_type": "functional", "settings": "PC-3, 48 h"}, "[22]": {"test_system": "T47D", "assay": "Growth inhibition of human T47D cells after 48 hrs by SRB assay", "assay_type": "functional"}}, "note": "Calls of active or inactive are those of the source. The calls are words filed in the database; no cut-off is given here."}
{"smiles": "CC(C)(C)OC(=O)Nc1ccc2c(c1)C(NC(=O)Nc1cccc(C#N)c1)CC(C)(C)O2", "note": "(configuration not stated)", "values": [{"measurement": "IC50", "setting": "[1]", "result": "4 to 5.8", "unit": "µM"}, {"measurement": "IC50", "setting": "[2]", "result": 14, "unit": "µM"}, {"measurement": "IC50", "setting": "[3]", "result": "> 200", "unit": "µM"}, {"measurement": "inhibition", "setting": "[4]", "result": "inactive"}, {"measurement": "inhibition", "setting": "[5]", "result": "Dose-dependent effect"}, {"measurement": "inhibition", "setting": "[6]", "result": "Dose-dependent effect"}, {"measurement": "inhibition", "setting": "[7]", "result": "Active"}, {"measurement": "inhibition", "setting": "[8]", "result": "Active"}, {"measurement": "inhibition", "setting": "[9]", "result": "Active"}, {"measurement": "fold change (FC)", "setting": "[10]", "result": 1.3}, {"measurement": "fold change (FC)", "setting": "[11]", "result": 5.9}, {"measurement": "fold change (FC)", "setting": "[12]", "result": 8.6}, {"measurement": "Activity", "setting": "[13]", "result": "inactive"}, {"measurement": "GI50", "setting": "[14]", "result": 1740, "unit": "nM"}, {"measurement": "GI50", "setting": "[15]", "result": 2290, "unit": "nM"}, {"measurement": "GI50", "setting": "[16]", "result": 1780, "unit": "nM"}, {"measurement": "GI50", "setting": "[17]", "result": 3.09, "unit": "µM"}, {"measurement": "GI50", "setting": "[18]", "result": 9.12, "unit": "µM"}, {"measurement": "GI50", "setting": "[19]", "result": 7.08, "unit": "µM"}, {"measurement": "GI50", "setting": "[20]", "result": 5.5, "unit": "µM"}, {"measurement": "GI50", "setting": "[21]", "result": 759, "unit": "nM"}, {"measurement": "GI50", "setting": "[22]", "result": 2690, "unit": "nM"}]}
